# Most compounds without a hit are left out; they make up all but 1.3% or so of the library.
# LYPLA1 inh: LYPLA1 (human) inhibition in PME1 counter-screen; recombinant LYPLA1, FP-Rh probe fluorescence polarization; inhibition, % at 5.9 µM; 320,000 compounds, 0.16% hits;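 active means inhibition above the mean of all tested compounds plus 3 SD, set per campaign, cut at about 14% in these data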;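 further: inhibitors block serine hydrolase probe labeling of LYPLA1 so polarization falls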
# Target sequence (O75608 whole entry, looked up): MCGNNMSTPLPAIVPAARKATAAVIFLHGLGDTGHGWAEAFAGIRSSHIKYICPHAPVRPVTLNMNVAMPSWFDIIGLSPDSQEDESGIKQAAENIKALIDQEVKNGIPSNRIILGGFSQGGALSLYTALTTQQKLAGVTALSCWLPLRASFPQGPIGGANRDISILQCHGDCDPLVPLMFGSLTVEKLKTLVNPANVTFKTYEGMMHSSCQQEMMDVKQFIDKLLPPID
# PME-1 inh: PME-1 (human) inhibition | recombinant PME-1, FP-Rh probe fluorescence polarization | 320,000 compounds, 0.53% hits | Q9Y570 | inhibition, % at 5.9 µM;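 active means inhibition above the campaign mean of all compounds plus 3 SD, cut at about 26% in these data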;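 further: competitive labeling of PME-1 active site by serine hydrolase directed probe; inhibitors block probe labeling so polarization falls and inhibition rises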
# Target sequence (Q9Y570 whole entry, looked up): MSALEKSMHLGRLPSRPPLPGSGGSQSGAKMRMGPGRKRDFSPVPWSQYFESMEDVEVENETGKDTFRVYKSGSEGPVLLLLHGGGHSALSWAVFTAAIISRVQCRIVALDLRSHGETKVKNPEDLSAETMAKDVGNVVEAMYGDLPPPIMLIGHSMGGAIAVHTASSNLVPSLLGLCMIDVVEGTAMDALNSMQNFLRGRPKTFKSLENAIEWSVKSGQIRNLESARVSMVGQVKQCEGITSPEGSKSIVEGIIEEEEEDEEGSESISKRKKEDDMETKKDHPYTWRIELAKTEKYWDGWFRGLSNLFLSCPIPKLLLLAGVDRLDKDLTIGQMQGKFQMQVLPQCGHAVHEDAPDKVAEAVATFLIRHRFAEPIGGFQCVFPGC
# RBBP9 inhibitor: human RBBP9 hydrolase inhibition. O75884. inhibition, % at 7.94 µM. 220,000 compounds, 0.2% hits. recombinant RBBP9, FP-Rh probe fluorescence polarization;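 active means inhibition above the campaign mean of all tested compounds plus 3 SD, cut at about 14% in these data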
#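 Test system – recombinant human RBBP9 · Input – RBBP9 2.5 µM in dispensing solution, pre-mixing · Medium – Tris buffer pH 8.0, NaCl, Pluronic · Schedule – preincubation 30 min plus labeling 45 min at 25 °C · Measured by – fluorescence polarization · Measure – % inhibition · Controls – DMSO and no-protein wells · Replicates – one well per compound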
# PAD4 inh: inhibitors of human PAD4. recombinant PAD4, RCA probe fluorescence polarization. AID 485272. Q9UM07. 330,000 compounds, 0.41% hits. inhibition, % at 6.36 µM;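 active means percent inhibition above a cutoff equal to the mean of all tested compounds plus 3 SD, cut at about 15% in these data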
# Fam108B counter: blocks mouse Fam108B hydrolase in RBBP9 counter-screen; inhibition, % at 9.51 µM; recombinant Fam108B, FP-Rh probe fluorescence polarization; 300,000 compounds, 0.33% hits;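 active means inhibition above the screen mean inhibition plus 3 SD, computed separately per campaign, cut at about 18% in these data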;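 further: inhibitors lower polarization as less probe binds the enzyme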
# LYPLA2 inh: blocks human lysophospholipase 2, a PME1 counter-screen | O95372 | recombinant LYPLA2, FP-Rh probe fluorescence polarization | inhibition, % at 5.9 µM | 320,000 compounds, 0.38% hits | AID 2177;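 active means inhibition above the screen-wide mean plus 3 SD, limit set per campaign, cut at about 26% in these data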
# Fam108b confirm: confirmation of mouse Fam108b serine hydrolase inhibitors; recombinant Fam108b, FP-Rh probe fluorescence polarization; 930 compounds, 44% hits; inhibition, % at 9.51 µM; shares compounds with Fam108B counter; AID 1978;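 active means inhibition above a limit from the primary screen, the mean over all compounds plus 3 SD, cut at about 19% in these data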;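 further: inhibitors free the probe so polarization falls as inhibition rises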
# Fam108b ABPP HTS: inhibits mouse Fam108b in gel-based ABPP; recombinant Fam108b, fluorophosphonate probe; 260 compounds, 44% hits; AID 588649; shares compounds with Fam108B counter; inhibition, % at 20 µM; in the data active means inhibition above about 40%
# Numbers stand for hits; i = inactive; nt = no result given; + = active, no number.
SMILES,LYPLA1 inh,PME-1 inh,RBBP9 inhibitor,PAD4 inh,Fam108B counter,LYPLA2 inh,Fam108b confirm,others
COc1ccc(Cl)cc1Nc1nc(-c2sc(NC(=O)c3ccccc3)nc2C)cs1,i,i,i,i,i,i,nt,
Nn1c(SCC(=O)Nc2ccc(F)cc2)nnc1-c1cccnc1,i,i,i,i,i,i,nt,
CN1CCN(C(=O)C2CCN(S(=O)(=O)c3ccc4c(c3)oc(=O)n4C)CC2)CC1,i,i,i,i,i,i,nt,
COc1ccc(O[C@H]2C=C[C@@H](c3ccccc3)O[C@@H]2COC(=O)CC/C(C)=N/OC[C@@H](O)[C@H]2O[C@@H]3OC(C)(C)O[C@@H]3[C@H]2O)cc1,i,i,i,i,i,i,nt,
CN1c2ccccc2C(C)(C)C12C=Nc1c(ccc3ccccc13)O2 (stereo not drawn),i,i,i,i,30.9,i,i,
O=C(NN1C(=O)/C(=C/c2ccc(O)c([N+](=O)[O-])c2)SC1=S)c1ccccc1Cl,i,i,i,i,25,i,20,
Cc1ccc(NC(=O)/C(=C\c2ccc([N+](=O)[O-])cc2)NC(=O)c2ccccc2)cc1,i,i,i,i,i,i,nt,
O=C1CC(NS(=O)(=O)c2ccc([N+](=O)[O-])cc2)CN1c1ccc(Cl)cc1 (stereo not drawn),i,i,nt,i,i,i,nt,
Cc1ccc(C(=O)NCC(=O)N(C)CC(=O)Nc2c(Cl)cccc2Cl)s1,i,i,nt,i,i,i,nt,
CN(c1ccc([N+](=O)[O-])cc1C(N)=O)C1CCCCC1,i,i,i,i,i,i,nt,
Cc1ccc(SCc2cc(=O)n3[nH]c(C)nc3n2)cc1,i,i,i,i,i,i,nt,
O=S(=O)(O)c1cc(O)ccc1O,i,i,nt,i,i,i,nt,
O=C(NCc1ccco1)C(=O)NCC1OCCN1C(=O)c1ccc(Cl)cc1 (stereo not drawn),i,i,i,i,i,i,nt,
C/C(=N/NC(=O)CNC(=O)CCc1ccccc1)c1ccc(Cl)c(Cl)c1,i,i,i,i,i,i,nt,
O=C(O)c1ccc2c(c1)[C@@H]1C=CC[C@@H]1[C@H](c1ccccn1)N2,i,i,i,i,38.7,i,+,Fam108b ABPP HTS=i
Oc1oc(-c2ccccc2Br)nc1C=Nc1ccccn1,nt,nt,nt,nt,nt,nt,nt,Fam108b ABPP HTS=90.0
N#Cc1ccc(C(=O)NC(=S)N2CCN(C=O)CC2)cc1,nt,nt,nt,i,nt,nt,nt,
CSC[C@@H]1NC(=S)N(c2ccc(C)cc2)C1=O,i,60.3,i,i,30.6,i,50.2,Fam108b ABPP HTS=40.0
O=[N+]([O-])c1ccc(C(O)CN2CCN(Cc3ccccc3)CC2)cc1 (stereo not drawn),i,i,nt,i,i,i,nt,
CN(c1ccccc1)S(=O)(=O)c1ccc(NC(=O)c2nc(S(C)(=O)=O)ncc2Cl)cc1,i,47.0,nt,i,32.0,i,23.7,
O=C1CCCC2=C1C(c1ccco1)Nc1ccc3ccccc3c12 (stereo not drawn),i,i,i,i,18,i,i,
CC1CC(=O)c2c(cc3c(-c4c(O)cc(O)c5c(O)c6c(cc45)OC(C)CC6=O)c(O)cc(O)c3c2O)O1 (stereo not drawn),i,i,25.6,i,53.7,i,65.9,Fam108b ABPP HTS=i
O=C(c1cc2c(s1)CCCCC2)N1CCN(c2ncccn2)CC1,i,i,i,i,i,i,nt,
Cc1c(NC(=O)Nc2ccc(Cl)c(Cl)c2)sc(=S)n1C,i,29.7,i,i,31.6,i,25.1,
O=C(NC(CSCc1ccccc1)C(=O)N/N=C/c1ccc(O)cc1O)c1ccc([N+](=O)[O-])cc1 (stereo not drawn),i,i,i,i,23,i,i,
SMILES,LYPLA1 inh,PME-1 inh,RBBP9 inhibitor,PAD4 inh,Fam108B counter,LYPLA2 inh,Fam108b confirm,others
O=S(=O)(O)c1cccc2c(N=Nc3ccc(O)c4ncccc34)cccc12,i,i,nt,i,50.1,i,44.6,Fam108b ABPP HTS=i
COc1ccc2oc(-c3ccc(NC(=O)c4ccc(N5CCOCC5)c([N+](=O)[O-])c4)cc3)nc2c1,i,i,i,i,i,i,nt,
CC(C)c1onc(C(=O)NC(C)c2ccccc2)c1[N+](=O)[O-] (stereo not drawn),i,i,i,i,i,i,nt,
C=CCN1C(=O)C2(C(C#N)=C(N)Oc3n[nH]c(CCC)c32)c2ccccc21 (stereo not drawn),i,i,i,i,i,i,nt,
O=[N+]([O-])c1cc(N=Nc2ccc3ccccc3c2)ccc1O,i,i,nt,i,22,i,i,
COc1ccc(-c2csc(NC(=O)c3ccccc3NS(=O)(=O)c3ccc(C)cc3)n2)cc1,i,i,i,i,35.8,i,i,
O=C(CSc1cccc[n+]1[O-])NC1CCCCC1,nt,nt,nt,i,nt,nt,nt,
O=C(Nc1cccc(C(F)(F)F)c1)c1ccc2nc(-c3ccco3)c(-c3ccco3)nc2c1,i,30.1,i,i,52.4,i,i,
COc1ccc(C=NNC(=O)c2ccc(O)cc2)cc1CN1CCCc2ccccc21,nt,nt,nt,nt,nt,nt,nt,Fam108b ABPP HTS=90.0
Cc1cc(CSc2ccccc2)ccc1NC(=O)c1ccc(Cl)c([N+](=O)[O-])c1,i,i,i,i,25.5,i,62.6,Fam108b ABPP HTS=i
CCOc1ccc(OCCC(=O)N(CC)CC(=O)NCc2ccc(Cl)cc2)cc1,i,i,nt,i,i,i,nt,
Cc1ccc(C(=O)NC(=S)Nc2ccc3c(c2)OCCO3)c(C)c1,i,i,i,i,26.4,i,i,
CCOC(=O)C1=C(C)N=c2sc(=Cc3ccc(O)c([N+](=O)[O-])c3)c(=O)n2C1c1ccccc1OC (stereo not drawn),nt,nt,nt,nt,nt,nt,nt,Fam108b ABPP HTS=i
COCc1cccc(N2C(=O)CC(C3C=C(C)C4C(=O)N(c5cccc(COC)c5)C(=O)C4C3)C2=O)c1 (stereo not drawn),i,i,i,i,i,i,nt,
Cc1[nH]n(C(N)=S)c(=O)c1N=Nc1ccccc1C(F)(F)F,i,i,nt,i,24.3,i,27.4,
O=C(Nc1ccc(-c2nc3ccccc3o2)cc1)c1ccc(N2CCOCC2)c([N+](=O)[O-])c1,i,i,i,i,20,i,i,
CC1CCN(S(=O)(=O)c2ccc3c(c2)N(CC(=O)NCCCN2CC(C)CC(C)C2)C(=O)CS3)CC1 (stereo not drawn),i,i,nt,i,i,i,nt,
COc1ccc(O)c(-c2cc(-c3cccc(Br)c3)n[nH]2)c1,i,42,i,i,18,i,i,
CC(C)(C)OC(=O)N1CCC(CC2CC(c3ccccc3)=NO2)(C(=O)NCc2ccccc2)CC1 (stereo not drawn),i,i,nt,i,i,i,nt,
COc1ccc(/C=N/NC(=O)c2ccc(O)cc2)cc1CN1CCCc2ccccc21,i,26.9,i,i,27.5,i,33.3,
CC(=O)Nc1cccc(-c2csc(Nc3ncccn3)n2)c1,nt,nt,i,nt,nt,nt,nt,
Cc1cc(C)c(C)c(S(=O)(=O)N2CCN(C(=O)C3CCC3)CC2)c1C,i,i,nt,i,i,i,nt,
COC(=O)c1c(NC(=O)c2cccnc2)sc(C(=O)N(C)C)c1C,i,i,i,i,i,i,nt,
O=C1C(=O)c2ccc(-c3ccccc3)cc2-c2ccccc21,i,i,i,i,54,i,69,Fam108b ABPP HTS=i
